Reference: paper PMC4944842 (Molecular cancer therapeutics, 2010)

How the values were obtained:
PKA = PKA (Homo sapiens, UniProt P17612); assay: Kinase enzyme assay; type: biochemical; conditions: read-out: activity remaining
[1] = tested on: U87MG human glioblastoma cells; assay: 96-hour SRB antiproliferative assay; type: cell-based; conditions: U-87 MG, read-out: GI50 for growth inhibition (mean±SD)
Summary of the method: (§1)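 Cells attached for 36 h before treatment so they were in exponential growth. Test compound came from a 10 mM DMSO stock. Growth was measured by sulforhodamine B staining after 96 h of exposure. GI50 was derived by a previously published method and reported as mean ± SD of 3–5 independent experiments.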

Rock-II = Rock-II (Homo sapiens, UniProt O75116); assay: Kinase profiling at 10 µmol/L; type: biochemical; conditions: read-out: activity remaining
Sequence of Rock-II (O75116 whole entry): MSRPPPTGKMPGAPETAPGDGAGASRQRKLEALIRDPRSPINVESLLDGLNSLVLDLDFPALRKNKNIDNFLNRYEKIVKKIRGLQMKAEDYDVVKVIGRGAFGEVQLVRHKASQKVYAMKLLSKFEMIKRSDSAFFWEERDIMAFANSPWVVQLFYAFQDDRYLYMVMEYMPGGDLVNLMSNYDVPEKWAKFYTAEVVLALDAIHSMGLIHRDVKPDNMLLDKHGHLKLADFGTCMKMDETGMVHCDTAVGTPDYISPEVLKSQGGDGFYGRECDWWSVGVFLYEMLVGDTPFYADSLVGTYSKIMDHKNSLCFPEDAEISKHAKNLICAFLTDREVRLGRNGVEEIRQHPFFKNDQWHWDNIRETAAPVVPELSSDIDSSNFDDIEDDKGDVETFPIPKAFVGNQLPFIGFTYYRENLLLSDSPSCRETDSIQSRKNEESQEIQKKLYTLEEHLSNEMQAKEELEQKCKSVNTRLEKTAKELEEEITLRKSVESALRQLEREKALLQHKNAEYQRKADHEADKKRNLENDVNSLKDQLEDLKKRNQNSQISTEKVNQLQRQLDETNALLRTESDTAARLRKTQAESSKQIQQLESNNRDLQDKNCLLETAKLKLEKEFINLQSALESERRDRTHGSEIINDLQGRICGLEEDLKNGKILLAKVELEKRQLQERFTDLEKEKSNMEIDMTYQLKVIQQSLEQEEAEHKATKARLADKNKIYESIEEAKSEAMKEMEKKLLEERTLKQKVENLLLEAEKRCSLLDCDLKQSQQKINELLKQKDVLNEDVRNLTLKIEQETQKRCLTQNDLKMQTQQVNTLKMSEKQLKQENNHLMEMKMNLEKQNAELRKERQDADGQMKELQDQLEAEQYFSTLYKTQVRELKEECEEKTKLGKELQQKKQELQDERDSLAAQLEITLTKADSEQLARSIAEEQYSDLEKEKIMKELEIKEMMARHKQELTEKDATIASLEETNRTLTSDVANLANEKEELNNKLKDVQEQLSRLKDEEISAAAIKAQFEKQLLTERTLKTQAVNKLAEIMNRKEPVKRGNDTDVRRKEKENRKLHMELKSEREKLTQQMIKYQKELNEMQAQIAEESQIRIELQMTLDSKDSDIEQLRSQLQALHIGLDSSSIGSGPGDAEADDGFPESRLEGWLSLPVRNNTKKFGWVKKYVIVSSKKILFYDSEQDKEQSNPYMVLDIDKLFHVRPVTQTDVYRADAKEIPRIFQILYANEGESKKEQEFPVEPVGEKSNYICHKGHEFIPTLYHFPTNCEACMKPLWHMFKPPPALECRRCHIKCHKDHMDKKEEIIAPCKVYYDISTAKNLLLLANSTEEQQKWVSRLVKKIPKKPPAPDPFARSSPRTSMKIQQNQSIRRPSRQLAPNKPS
Summary of the method: (§2)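 Millipore profiling covered 50 human kinases. Test compound was tested at 10 µmol/L, with ATP at the Km of each enzyme. Readout was % kinase activity remaining.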

[2] = tested on: U87MG human glioblastoma xenografts; assay: Pharmacodynamic AKT biomarker immunoblotting in tumor xenografts; type: in vivo, mice; conditions: 50 mg/kg i.p. × 4 days
Summary of the method: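 Mice bearing s.c. U87MG xenografts received 50 mg/kg i.p. daily for 4 days. Tumors were harvested 2 and 6 h after the last dose; protein was measured by Bradford and tumors were immunoblotted. Each phosphoprotein/total protein ratio was normalized to GAPDH and expressed relative to vehicle controls (=1.0). Data are mean ± SE of 3–5 determinations.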

[3] = tested on: PC3 human prostate cancer cells; assay: 96-hour SRB antiproliferative assay; type: cell-based; conditions: read-out: GI50 for growth inhibition (mean±SD)
Summary of the method: as §1

[4] = tested on: panel of kinases representative of the human protein kinome; assay: Kinase profiling at 10 µmol/L against panel of kinases; type: biochemical; conditions: ATP at Km
Summary of the method: as §2

[5] = tested on: PC3 and LNCaP prostate cancer cell lines, HCT116 colorectal cancer cells and MCF7 human breast cancer cells; type: cell-based; conditions: one hour exposure, 3 or 10 µM
Summary of the method: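 PC3, LNCaP, HCT116 and MCF7 cells were exposed for 1 h to 3 or 10 µM test compound. Controls were DMSO and LY294002 (30 µM, 1 h). Lysates were run on 10% Tris-glycine gels, transferred to PVDF and blocked in 5% milk/Tris-NaCl-Tween. Primary antibodies were applied overnight at 4 °C, then HRP secondaries for 1 h, with ECL detection. GAPDH served as loading control.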

[6] = tested on: PTEN-null U87MG human glioblastoma xenografts; assay: Antitumor activity in human tumor xenograft; type: in vivo, mice; conditions: 25 mg/kg i.p. × 5 of 7 days
Summary of the method: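 U87MG cells (2 × 10⁶) were injected s.c. into the right flank of 6–8-week-old female […] mice. Mice were randomized at ~100 mm³ mean tumor volume and given test compound i.p. or vehicle (10% DMSO, 5% Tween 20, 85% saline). Body weight and caliper tumor diameters were recorded three times weekly. Volume = 4/3π[(d1+d2)/4]³; tumors were excised and weighed at study end.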

[7] = tested on: PTEN-null U87MG human glioblastoma cells; assay: Flow cytometry cell cycle analysis; type: cell-based
[8] = Pharmacokinetics after single dose of 25 mg/kg; type: in vivo, mice
Summary of the method: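 Mice bearing HCT116 xenografts received a single 25 mg/kg dose i.v., i.p. or p.o. Plasma and tumor were sampled over time, 3–5 mice per time point. Drug was extracted with methanol and quantified by LC-MS on a Synergi-Polar RP column (0.1% formic acid/methanol gradient, 0.6 ml/min, 12 min). Data are mean ± SE.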

CHK2 = CHK2 (Homo sapiens, UniProt O96017); assay: Kinase profiling at 10 µmol/L; type: biochemical; conditions: read-out: activity remaining
Sequence of CHK2 (O96017 whole entry): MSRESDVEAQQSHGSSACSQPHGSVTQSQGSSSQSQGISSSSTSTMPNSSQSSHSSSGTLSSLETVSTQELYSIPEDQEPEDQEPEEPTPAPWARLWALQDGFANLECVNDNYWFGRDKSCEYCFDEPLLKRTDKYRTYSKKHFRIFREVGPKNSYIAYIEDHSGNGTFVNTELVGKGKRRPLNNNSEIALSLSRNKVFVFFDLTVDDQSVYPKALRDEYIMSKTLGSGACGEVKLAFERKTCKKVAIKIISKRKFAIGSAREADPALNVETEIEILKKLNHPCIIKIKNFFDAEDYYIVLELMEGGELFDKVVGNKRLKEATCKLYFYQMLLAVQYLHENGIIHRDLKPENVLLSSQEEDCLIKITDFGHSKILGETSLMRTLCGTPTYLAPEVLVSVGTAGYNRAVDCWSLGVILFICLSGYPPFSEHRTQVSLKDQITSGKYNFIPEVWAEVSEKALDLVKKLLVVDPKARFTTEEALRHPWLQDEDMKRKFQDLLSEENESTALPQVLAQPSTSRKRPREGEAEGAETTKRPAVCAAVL
Summary of the method: as §2

p70S6K = p70S6K (Homo sapiens, UniProt P23443); assay: Kinase enzyme assay; type: biochemical; conditions: read-out: activity remaining
Sequence of p70S6K (P23443 whole entry): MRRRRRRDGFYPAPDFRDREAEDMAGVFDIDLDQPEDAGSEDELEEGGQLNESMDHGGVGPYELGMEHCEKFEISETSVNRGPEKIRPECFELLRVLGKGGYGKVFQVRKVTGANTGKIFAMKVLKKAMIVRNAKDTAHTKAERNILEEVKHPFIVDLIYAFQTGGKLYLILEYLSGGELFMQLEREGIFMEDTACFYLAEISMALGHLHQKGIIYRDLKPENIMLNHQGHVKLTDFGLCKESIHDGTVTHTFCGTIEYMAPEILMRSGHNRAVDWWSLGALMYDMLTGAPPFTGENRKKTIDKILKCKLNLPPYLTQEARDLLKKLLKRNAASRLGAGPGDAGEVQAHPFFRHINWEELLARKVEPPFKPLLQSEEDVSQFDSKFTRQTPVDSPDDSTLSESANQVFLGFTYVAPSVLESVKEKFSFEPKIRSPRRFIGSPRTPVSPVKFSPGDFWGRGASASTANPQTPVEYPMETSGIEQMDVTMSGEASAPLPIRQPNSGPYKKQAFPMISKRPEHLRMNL
Summary of the method: as §2

[9] = tested on: LNCaP human prostate cancer cells; assay: 96-hour SRB antiproliferative assay; type: cell-based; conditions: read-out: GI50 for growth inhibition (mean±SD)
Summary of the method: as §1

[10] = tested on: U87MG human glioblastoma cells; assay: Immunoblotting of AKT biomarkers and cell cycle proteins; type: cell-based
Summary of the method: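 U87MG cells were exposed for 1 h to increasing test-compound concentrations, or to one fixed concentration sampled at intervals up to 48 h. Controls were DMSO and LY294002 (30 µM, 1 h). Phospho and total AKT, GSK3β, PRAS40, FOXO1/3a, S6RP, cyclin D1, p21 and p27 were immunoblotted (10% Tris-glycine gels, PVDF, overnight 4 °C primaries, ECL). GAPDH served as loading control.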

[11] = tested on: HER2-positive, PIK3CA-mutant BT474 human breast cancer xenografts; assay: Antitumor activity in human tumor xenograft; type: in vivo, mice; conditions: 40 mg/kg bid × 5 of 7 days
Summary of the method: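 BT474 cells (5 × 10⁶) in medium mixed 1:1 with matrigel were implanted into mammary fat pads of female mice. Estradiol pellets (0.025 mg, 90-day release) had been placed s.c. 3 days earlier. Mice were randomized at ~100 mm³ mean tumor volume. Dosing was 40 mg/kg i.p. twice daily for 5 days versus vehicle (10% DMSO, 5% Tween 20, 85% saline). Tumors (calipers) and body weight were measured thrice weekly.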

## NC1(Cc2ccc(Cl)cc2)CCN(c2ncnc3[nH]ccc23)CC1 [CCT128930, 4-(4-chlorobenzyl)-1-(7H-pyrrolo[2,3-d]pyrimidin-4-yl)piperidin-4-amine]
PKA
  remaining activity at 10 µM: < 25%
[1]
  GI50: 6.3 µM
Rock-II
  remaining activity at 10 µM: < 25%
[2]; 2 and 6 hours (P<0.001 and P<0.01)
  phosphorylation of Ser9 GSK3β: significant decreases
[2]; 2 and 6 hours (P<0.05 and P<0.01)
  phosphorylation of Ser235/236 S6RP: significant decreases
[2]; 2 and 6 hours (P<0.05 and P<0.05)
  phosphorylation of Thr246 PRAS40: significant decreases
[2]; 2 and 6 hours after last dose (P<0.001 and P<0.01)
  Ser473 phosphorylation on AKT: significant increase
[3]
  GI50: 1.9 µM
[4]
  cross-reactivity with 47 other kinases: minimal cross-reactivity
[5]
  pSer473 AKT: induction
[5]; all four cell lines
  pSer9 GSK3β: Decreased phosphorylation
  pSer240/244 S6RP: decreased
[6]
  weight loss: no weight loss
[7]; 1 × GI50, 24 hours, DMSO control 16.7%
  G2/M cells: 18.9%
[7]; 1 × GI50, 24 hours, DMSO control 32.3%
  S phase cells: 13.2%
[7]; 1 × GI50, 24 hours, DMSO control 46.4%
  G0/G1 phase cells: 63.2%
[7]; 3 × GI50 (18.9µM), 24 hours, DMSO control 17.8%
  G2/M phase cells: 30.5%
[7]; 3 × GI50 (18.9µM), 24 hours, DMSO control 36.6%
  S phase cells: 2.0%
[7]; 3 × GI50 (18.9µM), 24 hours, DMSO control 43.6%
  G0/G1 phase cells: 64.8%
[8]; 25 mg/kg i.p., HCT116 human colon tumor xenograft
  peak tumor concentration: 8 µM
[8]; 25 mg/kg i.p., HCT116 tumor xenograft
  AUC0-∞ tumor: 25.8 µMh
[8]; 25 mg/kg i.p., after 24 hours (data not shown)
  administered dose recovered unaltered in urine: 0.23%
[8]; 25 mg/kg i.p., mice
  AUC0-∞ plasma: 1.3 µMh
[8]; 25 mg/kg i.v., mice
  AUC0-∞ plasma: 4.6 µMh
  peak concentration in plasma: 6.4 µM
[8]; 25 mg/kg p.o., mice
  peak plasma concentration: 0.43 µM
CHK2
  remaining activity at 10 µM: < 25%
p70S6K
  remaining activity at 10 µM: < 25%
[9]
  GI50: 0.35 µM
[10]; 18.9 μM
  cyclin D1 over time: decreased after 8 hours
[10]; 18.9 μM (3× GI50), after 30 minutes, sustained for 48 hours
  pSer473 AKT over time: increase in phosphorylation
[10]; 18.9 μM, after one hour exposure
  pThr32 FOXO3a phosphorylation: marked decrease
[10]; 18.9 μM, decrease at 30 minutes
  pSer235/236 S6RP signal over time: complete loss after 2 hours
[10]; 18.9 μM, decreased from 4 hours
  pSer240/244 S6RP signal over time: abolished after 8 hours
[10]; 18.9 μM, from 30 minutes, sustained at least 24 hours, recovery at 48 hours
  pSer9 GSK3β phosphorylation over time: rapid and profound loss
[10]; 18.9 μM, from 30 minutes, sustained throughout 48 hours
  pThr246 PRAS40 over time: marked loss in phosphorylation
[10]; 18.9 μM, from 2 hours
  CDK inhibitor p27 over time: induction
[10]; 1 hour
  exposure sufficient to markedly inhibit phosphorylation of GSK3β, S6RP, FOXO1 and PRAS40: 5 to 10 µM
[10]; 1 h treatment
  concentration decreasing cyclin D1 expression: ≥ 40 µM
  concentration inhibiting direct substrates of AKT (Ser9 GSK3β, pThr246 PRAS40 and pT24 FOXO1/p32 FOXO3a): ≥ 5 μM
  concentration inhibiting downstream target pSer235/236 S6RP: ≥ 10 μM
[10]; 1 h treatment, increasing concentrations
  effect on pSer240/244 S6RP: minimal effects
[10]; 1 h treatment, decrease at higher concentrations
  concentration up to which AKT phosphorylation at serine 473 is induced: up to 20 μM
[10]; after CCT128930 treatment (Supplementary Figure 2)
  apoptosis as measured by PARP cleavage: increase
[11]
  antitumor effect: complete growth arrest
[11]; day 15 of treatment
  body weight nadir, % of the initial body weight: 94.8%
